# ChEMBL document CHEMBL1146093, “Identification of ellagic acid as potent inhibitor of protein kinase CK2: a successful example of a virtual screening application” (J Med Chem, 2006)
# What was measured:
# [1] = molecular target: T1, NPM/ALK (Nucleophosmin/ALK tyrosine kinase receptor) (Homo sapiens) (UniProt Q9UM73+P06748); test: Antiproliferative activity against SUDHL1 expressing NPM-ALK by MTT assay; assay type: functional; conditions: concentration not given here
# Method in brief: (§1)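 MTT viability in ALCL lines cultured 48 h with or without compound at 5-100 × 10^-6 M. Viability is expressed relative to DMSO-treated control cells, set at 1.0. Values are means of triplicate cultures.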
# [2] = molecular target: Glycogen synthase kinase-3 beta (Homo sapiens, UniProt P49841); test: Inhibition of human recombinant GSK3-beta
# Method in brief: (§2)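 Each kinase's activity was measured by a method given in the Supporting Information. IC50 values are means of at least three independent experiments, with SEM never above 15%.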
# [3] = molecular target: T1, NPM/ALK (Nucleophosmin/ALK tyrosine kinase receptor) (Homo sapiens); test: Antiproliferative activity against SR786 expressing NPM-ALK by MTT assay; assay type: functional; conditions: concentration not given here; method in brief: as §1
# [4] = molecular target: NPM/ALK (Nucleophosmin/ALK tyrosine kinase receptor) (Homo sapiens, UniProt Q9UM73); test: Inhibition of NPM-ALK; assay type: protein assay; method in brief: as §2
# [5] = molecular target: Tyrosine-protein kinase Lyn (Rattus norvegicus, UniProt Q07014); test: Inhibition of rat spleen Lyn; assay type: tissue-based; method in brief: as §2
# [6] = Inhibition of rat liver CK1; method in brief: as §2
# [7] = molecular target: T1, NPM/ALK (Nucleophosmin/ALK tyrosine kinase receptor) (Homo sapiens); test: Antiproliferative activity against KARPAS299 expressing NPM-ALK by MTT assay; assay type: functional; conditions: concentration not given here; method in brief: as §1
# [8] = Inhibition of rat liver CK2; method in brief: as §2
# [9] = molecular target: Proto-oncogene tyrosine-protein kinase receptor Ret (Homo sapiens, UniProt P07949); test: Inhibition of RET; method in brief: as §2
# [10] = molecular target: Tyrosine-protein kinase Fgr (Rattus norvegicus, UniProt Q6P6U0); test: Inhibition of rat spleen FGR; assay type: tissue-based; method in brief: as §2
# [11] = molecular target: T2, Receptor-type tyrosine-protein kinase FLT3 (Homo sapiens, UniProt P36888); test: Inhibition of FLT3; method in brief: as §2
# T2 sequence (P36888 whole entry): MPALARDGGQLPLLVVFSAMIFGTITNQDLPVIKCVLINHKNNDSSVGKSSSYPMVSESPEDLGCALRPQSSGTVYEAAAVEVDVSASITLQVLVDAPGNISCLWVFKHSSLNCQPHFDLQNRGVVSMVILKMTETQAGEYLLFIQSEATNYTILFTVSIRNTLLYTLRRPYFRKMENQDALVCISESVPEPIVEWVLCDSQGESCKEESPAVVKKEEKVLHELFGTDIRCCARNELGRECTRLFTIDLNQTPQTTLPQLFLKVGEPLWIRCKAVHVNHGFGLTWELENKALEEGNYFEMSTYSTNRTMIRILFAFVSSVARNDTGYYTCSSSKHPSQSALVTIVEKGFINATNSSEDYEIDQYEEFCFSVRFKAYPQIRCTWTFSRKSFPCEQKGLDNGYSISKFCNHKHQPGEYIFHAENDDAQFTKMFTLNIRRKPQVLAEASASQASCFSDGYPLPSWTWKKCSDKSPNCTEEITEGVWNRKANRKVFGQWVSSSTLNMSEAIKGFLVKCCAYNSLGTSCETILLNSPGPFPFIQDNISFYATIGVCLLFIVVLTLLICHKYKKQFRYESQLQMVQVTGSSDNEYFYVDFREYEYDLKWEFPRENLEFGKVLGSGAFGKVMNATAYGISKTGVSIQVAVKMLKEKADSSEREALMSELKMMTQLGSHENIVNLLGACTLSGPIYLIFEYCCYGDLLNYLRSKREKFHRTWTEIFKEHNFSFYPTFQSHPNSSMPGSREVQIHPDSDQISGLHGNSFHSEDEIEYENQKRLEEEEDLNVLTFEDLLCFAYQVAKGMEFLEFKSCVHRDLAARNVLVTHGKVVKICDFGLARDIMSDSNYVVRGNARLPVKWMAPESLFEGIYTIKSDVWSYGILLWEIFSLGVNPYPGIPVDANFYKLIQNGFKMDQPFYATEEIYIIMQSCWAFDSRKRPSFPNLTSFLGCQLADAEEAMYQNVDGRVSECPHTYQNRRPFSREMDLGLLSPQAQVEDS
# [12] = molecular target: cAMP-dependent protein kinase (PKA) (Homo sapiens, UniProt P22694+P17612+P22612); test: Inhibition of PKA; assay type: protein assay; method in brief: as §2
# [13] = molecular target: Dual specificity tyrosine-phosphorylation-regulated kinase 1A (Homo sapiens, UniProt Q13627); test: Inhibition of human recombinant DYRK1a; method in brief: as §2
# [14] = molecular target: Tyrosine-protein kinase CSK (Rattus norvegicus, UniProt P32577); test: Inhibition of rat spleen CSK; assay type: tissue-based; method in brief: as §2
# [15] = molecular target: Tyrosine-protein kinase SYK (Rattus norvegicus, UniProt Q64725); test: Inhibition of rat spleen SYK; assay type: tissue-based; method in brief: as §2
# FEPD = test: Antiproliferative activity against FEPD by MTT assay; assay type: functional, Homo sapiens; method in brief: as §1
# T1 sequence (P06748 whole entry partner): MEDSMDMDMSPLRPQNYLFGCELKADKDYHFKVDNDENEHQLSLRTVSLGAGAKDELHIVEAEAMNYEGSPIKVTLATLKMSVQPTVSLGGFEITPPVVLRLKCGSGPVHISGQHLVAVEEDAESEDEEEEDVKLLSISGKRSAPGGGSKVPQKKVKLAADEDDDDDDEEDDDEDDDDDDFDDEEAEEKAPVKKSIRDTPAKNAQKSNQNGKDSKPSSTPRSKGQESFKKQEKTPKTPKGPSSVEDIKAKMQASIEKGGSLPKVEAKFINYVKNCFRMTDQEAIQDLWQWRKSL
# T1 sequence (Q9UM73 19-1620 limits assumed): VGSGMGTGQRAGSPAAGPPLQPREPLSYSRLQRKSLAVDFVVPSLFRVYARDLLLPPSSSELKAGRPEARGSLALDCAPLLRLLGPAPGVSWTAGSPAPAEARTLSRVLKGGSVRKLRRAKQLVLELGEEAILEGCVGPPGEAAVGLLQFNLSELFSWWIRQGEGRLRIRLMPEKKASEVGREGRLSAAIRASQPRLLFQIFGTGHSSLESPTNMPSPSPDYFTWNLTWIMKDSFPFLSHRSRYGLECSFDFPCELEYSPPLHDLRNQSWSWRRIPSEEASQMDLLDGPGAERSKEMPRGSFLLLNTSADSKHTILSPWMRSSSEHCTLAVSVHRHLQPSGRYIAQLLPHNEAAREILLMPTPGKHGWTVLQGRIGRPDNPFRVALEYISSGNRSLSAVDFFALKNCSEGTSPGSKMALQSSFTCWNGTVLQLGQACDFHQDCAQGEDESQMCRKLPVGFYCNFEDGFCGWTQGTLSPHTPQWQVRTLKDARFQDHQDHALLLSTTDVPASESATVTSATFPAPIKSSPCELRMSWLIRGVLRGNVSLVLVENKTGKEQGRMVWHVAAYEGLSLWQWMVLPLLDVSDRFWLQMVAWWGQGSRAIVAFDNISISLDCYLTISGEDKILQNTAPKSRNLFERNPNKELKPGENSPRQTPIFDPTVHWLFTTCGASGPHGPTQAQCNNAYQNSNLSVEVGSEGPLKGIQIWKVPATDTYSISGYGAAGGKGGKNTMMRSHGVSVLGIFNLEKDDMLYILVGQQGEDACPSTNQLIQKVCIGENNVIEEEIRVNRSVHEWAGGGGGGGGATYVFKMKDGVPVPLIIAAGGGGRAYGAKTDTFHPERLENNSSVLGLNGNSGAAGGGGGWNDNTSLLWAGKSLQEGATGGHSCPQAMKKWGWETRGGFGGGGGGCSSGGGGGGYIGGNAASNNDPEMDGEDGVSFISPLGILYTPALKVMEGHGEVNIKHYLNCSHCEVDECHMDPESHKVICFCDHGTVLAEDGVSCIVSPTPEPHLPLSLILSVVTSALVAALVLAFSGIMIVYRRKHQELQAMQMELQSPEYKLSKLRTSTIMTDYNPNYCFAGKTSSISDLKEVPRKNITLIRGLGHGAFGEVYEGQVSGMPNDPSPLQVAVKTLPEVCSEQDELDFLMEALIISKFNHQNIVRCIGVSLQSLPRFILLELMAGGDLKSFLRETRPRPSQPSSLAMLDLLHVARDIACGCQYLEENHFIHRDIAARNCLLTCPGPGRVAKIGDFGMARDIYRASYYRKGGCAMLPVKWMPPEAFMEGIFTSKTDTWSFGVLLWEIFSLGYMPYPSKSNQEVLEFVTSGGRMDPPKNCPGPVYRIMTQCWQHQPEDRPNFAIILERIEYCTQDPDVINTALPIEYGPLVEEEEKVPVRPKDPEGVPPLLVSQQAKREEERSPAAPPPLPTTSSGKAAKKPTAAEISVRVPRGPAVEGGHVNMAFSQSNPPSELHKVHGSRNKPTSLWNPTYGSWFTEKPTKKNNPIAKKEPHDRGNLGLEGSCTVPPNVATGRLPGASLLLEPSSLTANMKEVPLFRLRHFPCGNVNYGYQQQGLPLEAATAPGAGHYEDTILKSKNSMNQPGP
# Chain of NPM/ALK (Nucleophosmin/ALK tyrosine kinase receptor) (Q9UM73 whole entry): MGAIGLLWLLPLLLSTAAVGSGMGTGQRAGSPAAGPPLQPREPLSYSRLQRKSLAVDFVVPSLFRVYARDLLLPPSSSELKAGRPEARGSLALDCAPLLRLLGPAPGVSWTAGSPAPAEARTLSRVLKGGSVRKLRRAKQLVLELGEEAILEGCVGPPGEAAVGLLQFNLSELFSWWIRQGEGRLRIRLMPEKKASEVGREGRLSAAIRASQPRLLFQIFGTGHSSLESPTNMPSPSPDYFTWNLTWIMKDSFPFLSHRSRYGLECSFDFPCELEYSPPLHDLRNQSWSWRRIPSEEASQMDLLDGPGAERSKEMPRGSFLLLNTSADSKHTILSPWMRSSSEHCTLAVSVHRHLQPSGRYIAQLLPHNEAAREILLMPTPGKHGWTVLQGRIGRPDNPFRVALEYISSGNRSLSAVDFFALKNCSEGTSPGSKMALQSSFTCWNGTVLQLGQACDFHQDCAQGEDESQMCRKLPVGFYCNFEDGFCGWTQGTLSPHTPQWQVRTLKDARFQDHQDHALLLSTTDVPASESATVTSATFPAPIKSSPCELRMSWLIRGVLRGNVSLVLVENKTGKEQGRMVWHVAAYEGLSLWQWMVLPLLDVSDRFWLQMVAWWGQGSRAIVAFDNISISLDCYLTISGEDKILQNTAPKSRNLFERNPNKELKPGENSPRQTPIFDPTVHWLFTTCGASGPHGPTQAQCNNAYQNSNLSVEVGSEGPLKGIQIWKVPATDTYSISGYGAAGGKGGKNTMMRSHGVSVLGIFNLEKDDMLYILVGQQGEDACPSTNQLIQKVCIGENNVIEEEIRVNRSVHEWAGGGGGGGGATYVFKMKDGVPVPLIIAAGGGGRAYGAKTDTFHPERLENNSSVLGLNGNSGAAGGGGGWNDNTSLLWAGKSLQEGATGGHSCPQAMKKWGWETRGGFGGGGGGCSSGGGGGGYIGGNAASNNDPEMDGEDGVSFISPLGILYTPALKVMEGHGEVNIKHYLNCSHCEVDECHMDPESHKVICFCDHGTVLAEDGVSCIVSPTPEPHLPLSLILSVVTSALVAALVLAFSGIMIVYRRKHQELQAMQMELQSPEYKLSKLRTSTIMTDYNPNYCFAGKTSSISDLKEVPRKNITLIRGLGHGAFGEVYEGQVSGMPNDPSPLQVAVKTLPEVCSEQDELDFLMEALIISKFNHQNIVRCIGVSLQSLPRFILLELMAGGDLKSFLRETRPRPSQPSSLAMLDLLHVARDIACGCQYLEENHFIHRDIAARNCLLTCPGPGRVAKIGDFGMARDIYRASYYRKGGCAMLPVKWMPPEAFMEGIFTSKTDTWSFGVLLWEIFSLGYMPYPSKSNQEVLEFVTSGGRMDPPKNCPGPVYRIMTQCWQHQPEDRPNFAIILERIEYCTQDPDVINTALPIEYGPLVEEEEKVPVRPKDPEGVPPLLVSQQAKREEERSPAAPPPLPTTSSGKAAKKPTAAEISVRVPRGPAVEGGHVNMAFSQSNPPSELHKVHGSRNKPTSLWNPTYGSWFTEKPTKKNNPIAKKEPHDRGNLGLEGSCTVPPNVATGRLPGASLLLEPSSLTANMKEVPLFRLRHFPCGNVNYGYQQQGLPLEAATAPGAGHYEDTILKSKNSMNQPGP
# Chain of NPM/ALK (Nucleophosmin/ALK tyrosine kinase receptor) (P06748 whole entry, further chain): as the sequence (P06748 whole entry partner) above
# Chain of Tyrosine-protein kinase Fgr (Q6P6U0 whole entry): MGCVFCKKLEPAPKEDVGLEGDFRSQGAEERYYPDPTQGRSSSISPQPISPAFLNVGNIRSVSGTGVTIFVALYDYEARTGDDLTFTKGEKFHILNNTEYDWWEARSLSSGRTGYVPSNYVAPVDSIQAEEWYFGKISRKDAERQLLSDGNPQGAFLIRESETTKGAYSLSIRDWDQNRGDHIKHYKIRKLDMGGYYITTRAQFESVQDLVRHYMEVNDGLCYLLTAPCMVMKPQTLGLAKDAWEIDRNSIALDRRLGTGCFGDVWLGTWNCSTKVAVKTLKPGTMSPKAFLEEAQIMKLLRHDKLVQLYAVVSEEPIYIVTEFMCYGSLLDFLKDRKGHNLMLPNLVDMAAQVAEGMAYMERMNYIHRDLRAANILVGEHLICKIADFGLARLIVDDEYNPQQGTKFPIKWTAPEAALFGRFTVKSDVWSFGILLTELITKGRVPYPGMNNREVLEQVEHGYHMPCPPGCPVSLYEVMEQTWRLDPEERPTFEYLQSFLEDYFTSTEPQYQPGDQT
# Chain of Tyrosine-protein kinase CSK (P32577 whole entry): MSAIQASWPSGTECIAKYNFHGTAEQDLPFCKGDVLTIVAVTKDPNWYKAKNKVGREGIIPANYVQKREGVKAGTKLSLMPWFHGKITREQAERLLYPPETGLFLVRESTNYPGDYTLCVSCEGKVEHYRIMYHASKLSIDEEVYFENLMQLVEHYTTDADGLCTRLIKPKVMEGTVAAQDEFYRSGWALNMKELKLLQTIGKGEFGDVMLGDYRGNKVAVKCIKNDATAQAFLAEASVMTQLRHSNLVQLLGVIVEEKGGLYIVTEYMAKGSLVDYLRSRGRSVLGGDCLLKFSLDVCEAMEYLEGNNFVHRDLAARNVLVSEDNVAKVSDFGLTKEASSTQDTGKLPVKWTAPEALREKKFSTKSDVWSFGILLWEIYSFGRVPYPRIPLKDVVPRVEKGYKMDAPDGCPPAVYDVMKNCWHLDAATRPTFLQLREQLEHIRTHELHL
# Chain of Tyrosine-protein kinase Lyn (Q07014 whole entry): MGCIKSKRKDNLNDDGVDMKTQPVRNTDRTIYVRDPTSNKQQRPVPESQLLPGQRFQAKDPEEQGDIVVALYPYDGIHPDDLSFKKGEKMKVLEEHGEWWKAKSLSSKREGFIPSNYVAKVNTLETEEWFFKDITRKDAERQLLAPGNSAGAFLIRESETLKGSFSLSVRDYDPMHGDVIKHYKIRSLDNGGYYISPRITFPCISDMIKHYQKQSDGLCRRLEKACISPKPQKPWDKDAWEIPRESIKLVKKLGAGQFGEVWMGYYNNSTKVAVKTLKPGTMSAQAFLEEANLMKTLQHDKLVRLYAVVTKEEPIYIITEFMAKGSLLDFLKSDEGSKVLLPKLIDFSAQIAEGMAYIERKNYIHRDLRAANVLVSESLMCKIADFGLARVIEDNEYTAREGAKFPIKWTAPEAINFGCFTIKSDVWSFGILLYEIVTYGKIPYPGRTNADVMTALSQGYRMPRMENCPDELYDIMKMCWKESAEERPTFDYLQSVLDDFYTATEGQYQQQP
smiles,measurement,setting,value
O=c1oc2c(O)c(O)cc3c(=O)oc4c(O)c(O)cc1c4c23 [ELLAGIC ACID],inhibition,[1],85%
same,IC50,[2],7.5 µM
same,inhibition,[3],40%
same,IC50,[4],> 40 µM
same,IC50,[5],2.9 µM
same,IC50,[6],13 µM
same,inhibition,[7],60%
same,IC50,[8],0.04 µM
same,Ki,[8],0.02 µM
same,IC50,[9],> 40 µM
same,IC50,[10],9.4 µM
same,IC50,[11],> 40 µM
same,IC50,[12],3.5 µM
same,IC50,[13],> 40 µM
same,IC50,[14],> 40 µM
same,IC50,[15],4.3 µM
same,Inhibition,FEPD,70%
